B1: tRNA (parent)
chain: GUUCCGUUGGCGUAAUGGUAACGCGUCUCCCUCCUAAGGAGAAGACUGCGGGUUCGAGUCCCGUACGGAACG

This sample holds only a part of the variants without activity. A value given as a limit tells only on which side of the number the result lay.

In the data set the parent is B1. As to the kind of experiment: yeast fitness relative to wild type (ratio to wild type); higher = fitter; tRNA-Arg(CCU), competitive growth, 37 C, YPD. The procedure, abridged:
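For this measurement, the tRNA-Arg(CCU) gene was varied by chemical synthesis at a 3% per-site mutation rate across 69 sites, and each variant was placed at the native genomic locus in Saccharomyces cerevisiae. The pooled strains went through a 24-hour competition in YPD at 37°C in six parallel replicates, with amplicons from start and end populations read by 100-nucleotide paired-end sequencing. Darwinian fitness relative to wild type followed from the change in each genotype's frequency. Genotypes needed ≥ 100 starting reads, and estimates < 0.5 were set to 0.5.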
G48A G50A: the yeast fitness turned out to be 0.973. For G52C C55U G63A A65U the value was no more than 0.5; for U54G G58A, 0.544. Consider G51A G63U C66A, for which the yeast fitness is no more than 0.5.

In the case of G52C C66G, the yeast fitness was 0.6.

In the case of G52C C66A, the yeast fitness is 0.538. For G51A A65U A69C the value was no more than 0.5; for G50A A65G, 1.03; for G50A A65C, 0.887.

In the case of C49G A57C G67U, the yeast fitness came to 0.576. For U53C A57G the value was 0.79. In the case of U53C A57C, the yeast fitness stood at 0.54. For C49U A57U, the yeast fitness was found to be 0.632. Take C49A A57C A69U: the yeast fitness worked out at 0.528.

C49A A57C A69C: the yeast fitness is no more than 0.5.

As to G50A C55G, the yeast fitness worked out at 0.514.

For G50A C55U, the yeast fitness was found to be 0.893. For the variant U54G C55U, the yeast fitness is 0.511. For U53A C55G the value was 0.588.

As to G48A G50A U54A, the yeast fitness was determined as 0.597. For G50C G68C the value was 0.715; for G51A U53A, 0.534. As to G48A U54C C66U, the yeast fitness is no more than 0.5.

On to G50C C55A A57C, for which the yeast fitness came to 0.559.

As for C49U A57U U59C, the yeast fitness worked out at 0.536. For G48U C61A the value was no more than 0.5; for G50A A57C C66U, no more than 0.5. On to G51A G56A C62G, for which the yeast fitness was no more than 0.5. For C49G U59G the value was 0.635. Take G48A U54G A70U: the yeast fitness was no more than 0.5. For C49A G56C G58C the value was no more than 0.5; for C49U C60A C61A, 0.574; for G52A A69C, 0.738. For C49A A69C the value was 0.709; for C49A A69U, 0.681; for G50A G63C, 0.737. For G51C A65G the value was 0.593; for U53A C60G G67A A70C, no more than 0.5; for C49G U53A A70G, no more than 0.5. Take C49A C62U C66U: the yeast fitness was 0.585. For G51A G52U C62A the value was no more than 0.5. For U53C A70U the value was 0.848.

As to C49U C55U, the yeast fitness was found to be 0.649. For C49U C55A the value was 0.557; for C49G U59A G63A, 0.564. Consider G48A G56C, for which the yeast fitness was determined as 0.618.

For the variant C49U C55A C60A, the yeast fitness is no more than 0.5. For U53C U64C the value was 0.817; for G48A A70U, 1.04. For U53A C60G the value was 0.617. In the case of U53A G68C, the yeast fitness was 0.6. Take G51A C55G: the yeast fitness worked out at 0.648.

Consider G51A C61U A65G A69C, for which the yeast fitness came out at 1.07.

Regarding G52C U64G, the yeast fitness was 0.614. For U54C A65U the value was 0.894. For G52A U59A C61A the value was no more than 0.5. For U53A G56A A65U the value was no more than 0.5; for G50C A57G, 0.789; for C49U G58C C62G A69C, 0.559. Consider U54G A57G, for which the yeast fitness was found to be 0.615. Turning to G48A G68C, the yeast fitness amounted to 0.985.

For G52C G56C, the yeast fitness is no more than 0.5. For C49A G56C G68C the value was 0.574; for G48A U54C A69C, 0.686.

With G51A G58C, the yeast fitness came out at 0.901. For C49G C55G C61G the value was 0.558; for U53C G67A, 0.808; for G48C A65G G67C, no more than 0.5. U53C G56A: the yeast fitness came to 0.802. As for G50A G67C G68U, the yeast fitness is no more than 0.5. Take C49U U53A G68A: the yeast fitness is no more than 0.5. For G52C C61A the value was no more than 0.5; for G52C C61U, 0.66. For G52C C62U the value was 0.559; for G48C C62G A65U, no more than 0.5; for G52C C55U A65U, no more than 0.5. Regarding U54G C55G A65U, the yeast fitness is no more than 0.5. For the variant G50A C61U, the yeast fitness stood at 0.863.

As for U54A C55A C66G, the yeast fitness is 0.714.

With G48A U64G, the yeast fitness came to 1. For the variant U53C C62U, the yeast fitness turned out to be 0.737. Take G51C C61G A70C: the yeast fitness came to 0.542. For C49G G56C A70C the value was no more than 0.5.

Turning to G48A G58C C61A, the yeast fitness is 0.601.

Regarding U54C C66G, the yeast fitness came out at 0.803. For U54G A57U A65U the value was no more than 0.5. For G50C C60U C62A the value was 0.676; for G50C C61U, 0.609; for U54G U59C A69U, no more than 0.5. G48C A65C C66G: the yeast fitness came out at 0.557. For G50C C55G C60A the value was 0.63; for C49U C61A A65U, no more than 0.5; for U54C A57G G63C A65C, no more than 0.5.

On to C49G C55A C60U C66A, for which the yeast fitness is no more than 0.5. On to U54G G63U, for which the yeast fitness is no more than 0.5. For G52A A57G the value was 0.852; for G51C U59G, 0.508; for G48A G63A A70U, 0.811. For G48A C55U A57G G68C the value was no more than 0.5; for C49A U53C C62G, 0.598; for U54G G67A, 0.637. For U54G G67C the value was no more than 0.5; for G51A U64C G67C A69G, 0.854; for U54G C61U G67C, no more than 0.5.

Consider G51C C62G G68A A70U, for which the yeast fitness was no more than 0.5. For G48C C66A the value was 0.633; for G50A A69C, 0.74. For G52A G67A the value was 0.831. C49G A69C: the yeast fitness worked out at 0.766. For C49G A69U the value was 0.955. For C49A U59A the value was 0.681; for G50C U54C, 0.635; for G48A G52C A57C C62A, no more than 0.5.

With U53C G58C, the yeast fitness was 0.977.

Regarding G51A U53G G58A, the yeast fitness is no more than 0.5.

G48A C60G: the yeast fitness is 0.583. For C49G G56C G67C the value was no more than 0.5; for G52U A65G, 0.793. For G48C U59C the value was 0.929; for G48C U59G, 0.722; for G52A G58C, 0.801. For C49A C61U the value was 0.607; for C49A C61G, 0.541; for U54C C61A G68U, no more than 0.5. Consider G50U G68C, for which the yeast fitness worked out at 0.804.

For the variant C49U C60A A70G, the yeast fitness came out at 0.546. For G48A U53C C60A C61U the value was no more than 0.5. For the variant U53G G63A, the yeast fitness worked out at 0.553. Consider G52A G56A A65U A70G, for which the yeast fitness is no more than 0.5.

Turning to C49U A65C A70G, the yeast fitness was 0.768. Consider U54C C55U, for which the yeast fitness was 0.72. For U54C C55A the value was 0.635; for G50C C62G C66U, 0.968; for G51U A69C, 0.824. For G50A A57C the value was 0.611; for C49G C60U, 0.692; for G50C U53C, 0.614. For C49G U53C C60A the value was no more than 0.5; for C49U U59G C60U, no more than 0.5. As to C49U U64A A69U, the yeast fitness was determined as 0.558. For C49G G50A G68C A69G the value was no more than 0.5. For G52C G63C the value was 0.577; for C49G U64G A65G A70U, 0.683.

As to U53A U59C, the yeast fitness was determined as 0.555. For C49A G67C the value was 0.825; for G50A C60U, 0.819; for G50A C60G, 0.748.

G52C A69U: the yeast fitness came to 0.707. G52A C66A A69U: the yeast fitness was 0.551.

For C49G G50C A65U, the yeast fitness was 0.544. For C49G U64C the value was 0.972; for G52A C60U, 0.579.

Turning to U54A A65U, the yeast fitness was 0.618. For U54A A65G the value was 0.584; for G50A U53A A57G G58A A69C, 0.657. For G52A A65C the value was 0.848; for G52A U54A, 0.537. For G51A A57U A65U the value was no more than 0.5; for C49U U59C C62G, 0.503; for G48C A70U, 1. Turning to G48A G56A A65G, the yeast fitness amounted to 0.718. For U54G G63C A69C the value was 0.535; for G50C C55G, 0.56; for G50C C55U, 0.716.

With G48C U53C, the yeast fitness is 0.694. For G48C U53G the value was 0.635; for C49G C62A, 0.845.

These data come from the RNAGym collection of RNA variant scans (doi:10.1126/science.aae0568).
